Common to all, as to type: functional
Experiment [1] concerns Mycobacterium tuberculosis. In words: Antitubercular activity against multi-drug resistant Mycobacterium tuberculosis. In a few lines:
(§1)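 Inoculum grown to late log phase in Middlebrook 7H9 with 0.2% glycerol, 0.05% Tween 80 and 10% ADC, then washed in PBS, filtered through 8 µm to remove clumps and frozen at -80 °C. Twofold compound dilutions in 7H9-ADC-TG with 2 × 10⁵ CFU per well, 37 °C. Alamar blue and Tween 80 added on day 7, read after 16-24 h (ex 530/em 590 nm). MIC is the lowest concentration giving ≥90% fluorescence reduction versus bacterium-only controls.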

The test system of experiment [2] is Mycobacterium tuberculosis. In words: Antitubercular activity against multi-drug resistant Mycobacterium tuberculosis isolate 16995 after 7 days by Alamar blue assay. Particulars: isolate 16995, 168 h. The procedure, abridged: as §1
Background: Resazurin is reduced to fluorescent resorufin, in cell work by metabolically active cells.

The subject of experiment [3] is Mycobacterium tuberculosis. In words: Antitubercular activity against multi-drug resistant Mycobacterium tuberculosis isolate 16883 after 7 days by Alamar blue assay. Particulars: isolate 16883, 168 h. In a few lines:
as §1

Molecules are shown by their SMILES. Values after ≈ are worked out from the molar mass of the structure shown. Where only a bound is given, the exact number is not on record here.

In general, MIC refers to the smallest concentration in the dilution series that meets the test's criterion for growth inhibition. Low readings indicate a more susceptible organism, high ones a less susceptible organism. Compound `CN(CC1CCCCC1)C1CCN(c2nc(=O)c3cc(C(F)(F)F)cc([N+](=O)[O-])c3s2)CC1` returned a minimal inhibitory concentration (MIC) in experiment [1] of 0.016 µg/mL (≈ 0.033 µM). What is called MIC90 is the lowest concentration that inhibits either 90% of growth or 90% of the strains tested, depending on the study. The low end stands for greater potency, the high end for weaker potency. In the case of `O=c1nc(N2CCC(CN3CCC(C(F)(F)F)CC3)CC2)sc2c([N+](=O)[O-])cc(C(F)(F)F)cc12`, the MIC90 in experiment [2] and in experiment [3] was below 0.016 µg/mL in each case.

As to `NNC(=O)c1ccncc1` [ISONIAZID], the MIC90 in experiment [2] and in experiment [3] was above 40 µg/mL throughout. For the compound `O=c1nc(N2CCN(CC3CCCCC3)CC2)sc2c([N+](=O)[O-])cc(C(F)(F)F)cc12` [MACOZINONE], the MIC90 in experiment [2] and in experiment [3] was below 0.016 µg/mL each time. As to `CO[C@H]1/C=C/O[C@@]2(C)Oc3c(C)c(O)c4c(O)c(c(/C=N/N5CCN(C)CC5)c(O)c4c3C2=O)NC(=O)/C(C)=C\C=C\[C@H](C)[C@H](O)[C@@H](C)[C@@H](O)[C@@H](C)[C@H](OC(C)=O)[C@@H]1C` [RIFAMPIN], the MIC90 in experiment [2] and in experiment [3] was above 40 µg/mL each time.

For the origin of these results see ChEMBL document CHEMBL4229369, “Design, synthesis and antitubercular evaluation of benzothiazinones containing a piperidine moiety” (Eur J Med Chem, 2018).
